# Results as given in the EternaBench riboswitch data.
# System: MS2 coat protein
# Assay: apparent Kd, MS2 coat protein; higher = weaker binding; RNA-MaP array; FMN 200 µM where present
# Summary of the method: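 Binding was read on Illumina sequencing-chip clusters where stalled E. coli RNA polymerase had transcribed each design. A titration of SNAP-549-labelled MS2 coat protein began at 0.7 or 1.5 nM and doubled to 3 µM, once without ligand and once with constant ligand, in 100 mM Tris-HCl pH 7.5, 80 mM KCl, 4 mM MgCl2, BSA, DTT, yeast tRNA and Tween-20. The apparent Kd is the median of filtered per-cluster binding-curve fits, based on green signal normalised to red-channel RNA signal and control-cluster median Fmax.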
# [1] = designed as: OFF switch for flavin mononucleotide, no ligand
# [2] = ligand present: flavin mononucleotide, designed as: OFF switch for flavin mononucleotide
# [3] = designed as: ON switch for flavin mononucleotide, no ligand
# [4] = ligand present: flavin mononucleotide, designed as: ON switch for flavin mononucleotide
Sequence,apparent Kd [1] [nM],apparent Kd [2] [nM],apparent Kd [3] [nM],apparent Kd [4] [nM]
AAUAACAGAGGAUAUACUAUUUUAUGUGUUUAUUGUUUUGAACAUGAGGAUCACCCAUGUAGAAGGCUGAUUAA,41,58.7,–,–
AAUAACAGAGGAUAUACUAUUUUAUGUGUUUAUUGUUUUGAACAUGAGGAUCACCCAUGUAGAAGGCUGAUUGA,47.8,56.3,–,–
AAUAACAGAGGAUAUACUAUUUUAUGUGUUUGUUGUUUUGAACAUGAGGAUCACCCAUGUAGAAGGCUGAAUAA,22.6,25.6,–,–
AAUAACAGAGGAUAUACUGUUUUAUGUGUUUAUUAUUUUAAACAUGAGGAUCACCCAUGUAGAAGGCUGAAUAA,42.6,42.8,–,–
AAUAACAGAGGAUAUACUGUUUUAUGUGUUUAUUGUUUUGAACAUGAGGAUCACCCAUGUAGAAGGCUGAGUAA,27.8,28.2,–,–
AAUAACAGAGGAUAUACUGUUUUAUGUGUUUGUUAUUUUGAACAUGAGGAUCACCCAUGUAGAAGGCUGAAUGA,28.9,29.7,–,–
AAUAACAGAGGAUAUACUGUUUUAUGUGUUUGUUAUUUUGAACAUGAGGAUCACCCAUGUAGAAGGCUGAGUAA,27.8,28.4,–,–
AAUAACGGAGCUACAUGAGGAUCACCCAUGUACGGGUGAUCCUAGGAUAUGCCCGCAACUAUGUCGCAGAAGGAGGGUUGCCCA,–,–,20.4,39.7
AAUAAGUCAGGAUAUACUAUGUCAGGAGAGAGACUGACUAUGUAGAAGGGACAUGAGGAUCACCCAUGUAAUAA,28.6,35.9,–,–
AAUAAUCAGUAAGGAUAUACUAGCGAUUAGCUUGUAGAAGGUACAGUCUUAUGUAUAACAAAUUAACAUGAGGAUCACCCAUGU,–,–,9.19,7.65
AAUACAUGAGGAUCACCCAUGUAAAGAUCUGUUAAUAGAUGUGAGGAUAUACUAAAUUUUAGGUAGUAGAAGGCACUGGGUACA,–,–,22.1,26
AAUAGGCGAGGAUAUACAUGAGGAUCACCCAUGUAAGUAAGCCUGGCUGAAACUGAAUGUAGAAGGCGCAAUAA,17.6,58.5,–,–
AAUAGUGGCGUAGGAUAUCUGCGUACAUGAGGAUCACCCAUGUCUCCCAACUGCUGAGCUGGGACAGAGAAGGGCGACCGCAUA,–,–,225,85.4
AAUAGUUCCGAGGAUAUAUCUCCACCGUGGGUGGUAGAAGGCGGGACAUGAGGAUCACCCAUGUACAAAUUCUC,75.2,98.1,–,–
AAUAUAAAGAGCUGGUACUCAAUAACAUGAGGAUCACCCAUGUAGGAUAUCAGCACGAUAAGUGCUGAGAAGGACAUCCAGCUC,16.6,29.4,–,–
AAUAUAAGAGCUGGAAAUACUCAAACAUGAGGAUCACCCAUGUAGGAUAUCAGCACGAUAAGUGCUGAGAAGGACAUCCAGCUC,15,15.4,–,–
AAUAUGAGCUGGAAUAACCUCAAAACAUGAGGAUCACCCAUGUAGGAUAUCAGCACGAUAAGUGCUGAGAAGGACAACCAGCUC,13.9,18.1,–,–
AAUCGCAGUGCAGGAUAUCCAAGGUUUGGCGAAGGAGAAGGGCAUGCGACAUGAGGAUCACCCAUGUAAAGUAUGGCGUCCUCU,231,117,–,–
AAUCUGUGAGGAUAUGGUGAGUAGUGCCUGAGCGCUGCUCACCAGAAGGCACAUGAGGAUCACCCAUGUAUGAA,31.2,99.6,–,–

Sequence,apparent Kd [1] [nM],apparent Kd [2] [nM],apparent Kd [3] [nM],apparent Kd [4] [nM]
AAUCUGUGAGGAUAUGGUGAGUAGUGCCUGAGCGCUGCUCACCAGAAGGCACAUGAGGAUCACCCAUGUAUGAC,34.2,153,–,–
AAUGAGUUUCUCACACUGUUCACAUGAGGAUCACCCAUGUACAGAAGGUAGAGACUUCCGGUCGCUAAGGAUAUGUAGAGGGUC,5.05,6.01,–,–
AAUGUUGUUGUGAGGAUAUCGUAGUUAUUUUGAAACGAGAAGGCACAUGAGGAUCACCCAUGUUUGUUGAUGGU,22.9,47.9,–,–
AAUGUUUGAUUCCACUUAUACAUGAGGAUCACCCAUGUUAUCGAGGAUAUGCAUUAAAGUGUUUAGCAGAAGGCGAUGUAAUUG,7.42,23.6,–,–
AAUUAGGUCACAGGAUAUACAACAUCCAAUGCUGUAGAAGGGUGUCACAAUCAUAGCUGACAUGAGGAUCACCCAUGUAUCCAC,–,–,202,106
AAUUCACAUGAGGAUCACCCAUGUCAGGAUAUGCUGACGCGGGUUUCGGUGCGUGUUGGCAGAAGGGACAGCUA,193,204,–,–
AAUUCACAUGAGGAUCACCCAUGUCAGGAUAUGGUUUUAUUUUUUUCUUUUCUUGAUUCCAGAAGGGACAGCUA,108,59.2,–,–
AAUUGACACGUAGGAUAUCGCUCUAAUUUAACACGAGAAGGACGUACAUGAGGAUCACCCAUGUUAAAUGGUGUAGAUUAGUUG,30.9,88,–,–
AAUUUACAGGGAGGAUAUACAUGAGGAUCACCCAUGUAAUCAUAUGAUAUUUUUUUUGUAUGAGUGUAGAAGGCCCAAAUACCA,11.5,13,–,–
AAUUUACAGGGAGGAUAUACAUGAGGAUCACCCAUGUAAUCAUAUGAUAUUUUUUUUGUAUGAGUGUAGAAGGCCCAACUACCA,10.7,11,–,–
AAUUUACAUGAGGAUCACCCAUGUGAGGAUAUACACACAUGCUUGUUAUUGCGUGUGUGUAGAAGGCGCGUGAU,97.3,153,–,–
AAUUUACAUGAGGAUCACCCAUGUGAGGAUAUGAUACUAUGUACUUCGGUACAUAGUAUCAGAAGGCAUGUGGG,27.2,21.4,–,–
ACAAAAUUGAUCCAAUUUACCAACAUGAGGAUCACCCAUGUGCAGGAUAUGCUAAAGAUGAAUAAGCAGAAGGGCAAAUACAUA,239,708,–,–
ACAAAGAGCCAAGGAUAUACGUCGUCGAGCCCUCCCGUAGUGGCCAGCACAUGAGGAUCACCCAUGUAGAAGGUGGCUGUAGUC,20.1,38.5,–,–
ACACAGCAAGGAUAUACAUGAGGAUCACCCAUGUGGUGGCCGUUACGGUAGGACUAGUGUAGAAGGUGCAGUGG,519,177,–,–
ACACGACAUGAGGAUCACCCAUGUGAGGAUAUCGAACUCAACUAAGCACAAAGUAACCCGAGAAGGCACACAAU,25.1,24.1,–,–
ACACGGUAUGUAGGAUAUGCAUAGCAUUGCUAUGCAGAAGGACAUGAGGAUCACCCAUGUAUGUAUUCCAUACUAAUCCCGUGA,5.78,5.88,–,–
ACACUCUAUGCAGGAUAUCGAGCCUGGGCCUUGUUUUUUGUAAACAUGAGGAUCACCCAUGUCUUCGAGAAGGGCAUAACACCG,372,136,–,–
ACAGCGUGAGGAUAUACAUGAGGAUCACCCAUGUAUGGCAGGUUAUCCUGUCGUAAGUGUAGAAGGCACGCUGU,20.4,58.5,–,–

Sequence,apparent Kd [1] [nM],apparent Kd [2] [nM],apparent Kd [3] [nM],apparent Kd [4] [nM]
ACAGCGUGAGGAUAUACAUGAGGAUCACCCAUGUAUGGCAGGUUAUCCUGUCGUAUGUGUAGAAGGCACGCUGU,60.3,73.7,–,–
ACAGCGUGAGGAUAUACAUGAGGAUCACCCAUGUGUGGCAGGUUAUCCUGUCAUGAGUGUAGAAGGCACGCUGU,30,90.7,–,–
ACAUACAUUCGAGGAUAUCGGUGAUUUAUUUUACGAGAAGGCGAUUUAAGAUUUAUUAUUUUAGACAUGAGGAUCACCCAUGUA,–,–,27.7,24.5
ACAUACUUUCGAGGAUAUCGGUGAUAUAUUUAACGAGAAGGCGAUAAAAGAUAUAAACUUAUAGACAUGAGGAUCACCCAUGUA,–,–,27.4,27.1
ACAUGACAUGAGGAUCACCCAUGUGAGGAUAUGCGAAAAAAAUUUUUAAAAAAAAUUGGCAGAAGGCACAAAAU,121,139,–,–
ACAUGAGAGUUAGGAUAUCUUGUACCUACAUGUGACAUGAGGAUCACCCAUGUGGUAAGUAUGAGGGAGAAGGAACAGAUAUGU,–,–,43.9,33.9
ACAUGAGGAUCACCCAUGUACAUGGGUAUUAUUGUUUGUUACUAGGAUAUGUAUUUGAAUUUACAACAGAAGGAGUAUUAAUGU,1160,632,–,–
ACAUGAGGAUCACCCAUGUAGAGUGAAGAAGGUAGAUACUUAUGACUCUCCCAUGUACAUAGGACUGAGGAUAUUCUAAUAAUU,–,–,23.4,18.9
ACAUGAGGAUCACCCAUGUAUAGAUUUGAAUGUUAAGUUACGUAGGAUAUCGUGUUUAGUAUGAUCGAGAAGGACGAUCUGAUA,–,–,25.8,20.8
ACAUGAGGAUCACCCAUGUGAUGAUCUCCCAUGUCAUAUUUCAGAAGGCUCGCGUGUUUGAUGAGAGAGGAUAUGGAAUAUGCG,208,152,–,–
ACAUGAGGAUCACCCAUGUGGACAUAGGAUAUUGGUGAUCAGGCGUGUUAUACAGGAUAGGUCUGCGAGAAGGGUGUGCGUUGC,–,–,406,218
ACAUGAGGAUCACCCAUGUUCACAUAGGAUAUUGAUUAUAUUGGAUAUAGAAUAUUUAUAAUACACAAGAAGGAUGCAAGAUGG,–,–,16.4,13.5
ACAUGAGGAUCACCCAUGUUCACAUAGGAUAUUGAUUAUAUUGGUUUAAGAAUAGUAAUUGACCACAAGAAGGAUGCCUGAUCU,–,–,12.2,9.7
ACAUGAGGAUGAGGAUAUUCAUCCAUGAGGAUAGAAGAAGGCAUACAUGAGGAUCACCCAUGUAUACACAUGAGGAUCCCUUAU,44.5,121,–,–
ACAUGAUACAAGAAGGAUGAAUUAGAUUUGAUCAUAGGAUAUUGUUAUAUUGUUUACUCUAAUAACAUGAGGAUCACCCAUGUA,–,–,10.4,6.94
ACAUGAUCAGGAUAUACAUGAGGAUCACCCAUGUUUAUCAAAAAAGGGCCUUCUACAUGUAGAAGGGAUCUUGU,14.8,15.1,–,–
ACAUGAUCAGGAUAUACAUGAGGAUCACCCAUGUUUAUCAAAAAAGGGCUUUCUACAUGUAGAAGGGAUCUUGU,21.8,39.9,–,–
ACAUGUAAUGUAGGAUAUUUUACACAUGAGGAUCACCCAUGUGACCAGAGGCUUUGCUAUGAGUAAAAGAAGGGUAUGUACAUG,61.8,60.4,–,–
